ChEMBL document CHEMBL1136915 (Bioorg Med Chem Lett, 2009)

Columns and labels:
[1] = system: Rattus norvegicus; experiment: Antiinflammatory activity against carrageenan-induced rat inflammation model assessed as inhibition of paw edema at 327 umol/kg, po after 3 hrs; assay type: functional
Outline: (§1)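 Test compound was given orally to rats at the stated dose (µmol/kg), followed by carrageenan-induced paw edema.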

[2] = system: Serum; experiment: Nitric oxide release in rat serum containing phosphate buffer at pH 7.4 incubated at 37 degC after 1.5 hrs; details: pH 7.4, 1.5 h
[3] = Nitric oxide release in phosphate buffer at pH 7.4 incubated at 37 degC after 1.5 hrs; design: concentration or dose not given beside the values; details: pH 7.4, 1.5 h
[4] = Nitric oxide release in phosphate buffer containing 5 mM L-cysteine at pH 7.4 incubated at 37 degC after 1.5 hrs; details: pH 7.4, 1.5 h
[5] = Selectivity ratio of IC50 for ovine COX1 to IC50 for human COX2
Outline: (§2)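 COX inhibition was measured in vitro with an enzyme immunoassay kit. IC50 is the mean of two determinations, with deviation from the mean <10%. COX-2 selectivity index = COX-1 IC50/COX-2 IC50.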

[6] = target: T1, Prostaglandin G/H synthase 1 (Ovis aries, UniProt P05979); experiment: Inhibition of ovine COX1 by enzyme immunoassay
T1 sequence (P05979 whole entry): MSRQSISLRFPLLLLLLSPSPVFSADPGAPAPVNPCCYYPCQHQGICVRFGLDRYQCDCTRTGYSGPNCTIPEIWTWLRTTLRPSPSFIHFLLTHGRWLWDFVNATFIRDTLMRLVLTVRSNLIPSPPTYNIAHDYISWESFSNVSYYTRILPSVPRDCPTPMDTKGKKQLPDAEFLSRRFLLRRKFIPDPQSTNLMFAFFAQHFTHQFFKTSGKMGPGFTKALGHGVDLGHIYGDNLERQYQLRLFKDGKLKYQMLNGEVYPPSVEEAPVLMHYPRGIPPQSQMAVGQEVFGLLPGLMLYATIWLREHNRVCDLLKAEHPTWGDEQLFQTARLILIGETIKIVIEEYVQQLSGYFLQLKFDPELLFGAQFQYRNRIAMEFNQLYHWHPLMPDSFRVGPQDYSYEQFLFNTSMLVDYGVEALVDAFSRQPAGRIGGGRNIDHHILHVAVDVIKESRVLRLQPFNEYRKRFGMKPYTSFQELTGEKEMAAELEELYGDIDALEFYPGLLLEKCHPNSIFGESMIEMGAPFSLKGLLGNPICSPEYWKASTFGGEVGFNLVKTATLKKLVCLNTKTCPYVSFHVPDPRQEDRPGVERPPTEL
Outline: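 COX inhibition was measured in vitro with an enzyme immunoassay kit. COX-2 selectivity index = COX-1 IC50/COX-2 IC50.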

[7] = system: Rattus norvegicus; experiment: Antiinflammatory activity against carrageenan-induced rat inflammation model assessed as inhibition of paw edema at 11.7 umol/kg, po after 3 hrs; assay type: functional; outline: as §1
[8] = target: T2, Prostaglandin G/H synthase 2 (Homo sapiens, UniProt P35354); experiment: Inhibition of human COX2 by enzyme immunoassay; outline: as §2
T2 sequence (P35354 whole entry): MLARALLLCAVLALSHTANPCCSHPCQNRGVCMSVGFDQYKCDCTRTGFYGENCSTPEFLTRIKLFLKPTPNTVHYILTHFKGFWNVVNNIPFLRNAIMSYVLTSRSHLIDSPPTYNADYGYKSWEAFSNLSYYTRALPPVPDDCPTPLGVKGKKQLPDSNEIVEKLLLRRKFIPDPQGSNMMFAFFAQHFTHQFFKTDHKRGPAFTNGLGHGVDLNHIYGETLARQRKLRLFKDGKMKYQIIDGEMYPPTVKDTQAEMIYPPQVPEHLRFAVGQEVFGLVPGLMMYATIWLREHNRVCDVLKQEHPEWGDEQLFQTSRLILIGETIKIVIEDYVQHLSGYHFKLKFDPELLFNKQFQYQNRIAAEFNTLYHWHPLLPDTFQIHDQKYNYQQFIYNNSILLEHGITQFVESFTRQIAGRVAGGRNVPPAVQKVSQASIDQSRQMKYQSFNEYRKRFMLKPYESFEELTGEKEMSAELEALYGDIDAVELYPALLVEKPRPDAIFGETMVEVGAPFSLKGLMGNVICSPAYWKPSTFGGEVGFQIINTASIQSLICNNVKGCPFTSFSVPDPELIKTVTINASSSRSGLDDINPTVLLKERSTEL

[9] = system: Rattus norvegicus; experiment: Antiinflammatory activity against carrageenan-induced rat inflammation model assessed as inhibition of paw edema at 714 umol/kg, po after 3 hrs; assay type: functional; outline: as §1
[10] = system: Rattus norvegicus; experiment: Antiinflammatory activity against carrageenan-induced rat inflammation model assessed as inhibition of paw edema at 357 umol/kg, po after 3 hrs; assay type: functional; outline: as §1

Row | Structure (SMILES) | inhibition in vivo at 327 µmol/kg [1] [%] | Activity [2] [%] | Activity [3] [%] | Activity [4] [%] | Ratio IC50 [5] | IC50 [6] [µM] | inhibition in vivo at 11.7 µmol/kg [7] [%] | IC50 [8] [µM] | inhibition in vivo at 714 µmol/kg [9] [%] | inhibition in vivo at 357 µmol/kg [10] [%]
1 | CC(C)Cc1ccc(C(C)C(=O)O)cc1 (stereo not drawn) [IBUPROFEN] | 50 |  |  |  |  |  |  |  |  | 
2 | [Na+].[O-]/N=[N+](\[O-])N1CCC[C@H]1CO |  | 84.8 | 84.5 |  |  |  |  |  |  | 
3 | O=[N+]([O-])OCC(CO[N+](=O)[O-])O[N+](=O)[O-] [NITROGLYCERIN] |  |  | 2.8 | 10.1 |  |  |  |  |  | 
4 | COc1ccc2c(c1)c(CC(=O)OC[C@@H]1CCCN1/[N+]([O-])=N/OCOC(C)=O)c(C)n2C(=O)c1ccc(Cl)cc1 |  | 80.7 | 7.9 |  | > 10 | > 100 | 53.6 | 9.3 |  | 
5 | COc1ccc2c(c1)c(CC(=O)O)c(C)n2C(=O)c1ccc(Cl)cc1 [INDOMETHACIN] |  |  |  |  |  |  | 50 |  |  | 
6 | CC(=O)Oc1ccccc1C(=O)O [ASPIRIN] |  |  |  |  |  |  |  |  | 50 | 
7 | CC(C)Cc1ccc(C(C)C(=O)OC(CO[N+](=O)[O-])CO[N+](=O)[O-])cc1 (stereo not drawn) | 59.1 |  | 3.4 | 6.8 | > 58 | > 100 |  | 1.7 |  | 
8 | CC(=O)Oc1ccccc1C(=O)OC(CO[N+](=O)[O-])CO[N+](=O)[O-] |  |  | 3.6 | 7.8 | > 13 | > 100 |  | 7.7 |  | 30.5
9 | CC(=O)OCO/N=[N+](\[O-])N1CCC[C@H]1COC(=O)C(C)c1ccc(CC(C)C)cc1 (stereo partly drawn) | 57.1 | 79.5 | 4.4 |  | > 15 | > 100 |  | 6.4 |  | 
10 | COc1ccc2c(c1)c(CC(=O)OC(CO[N+](=O)[O-])CO[N+](=O)[O-])c(C)n2C(=O)c1ccc(Cl)cc1 |  |  | 3.8 | 7.4 | > 166 | > 100 | 42.2 | 0.6 |  | 
11 | CC(=O)OCO/N=[N+](\[O-])N1CCC[C@H]1COC(=O)c1ccccc1OC(C)=O |  | 50.6 | 7.4 |  | > 45 | > 100 |  | 2.2 |  | 23.7
